The text below walks through data of ChEMBL document CHEMBL2311377, “Trisubstituted thiophene analogues of 1-thiazolyl-2-pyrazoline, super oxidase inhibitors and free radical scavengers” (Bioorg Med Chem, 2013).

Data set [1] concerns Radical scavenging activity. The experiment in a line: Antioxidant activity assessed as inhibition DPPH radical production after 15 mins by spectrophotometric analysis. The format is functional. In outline: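 Compounds at 1–50 in methanol were mixed with an equal volume of methanolic DPPH. Absorbance was compared with a control of DPPH plus methanol without compound, and results are given as percent radical scavenging.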

Data set [2] concerns the target T1, Xanthine dehydrogenase/oxidase (Rattus norvegicus, UniProt P22985). Nature of the data set: Inhibition of Wistar albino rat xanthine oxidase isolated from liver using xanthine as substrate incubated for 15 mins prior to substrate addition by spectrophotometric analysis. In outline: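 Xanthine oxidase was prepared from perfused Wistar albino rat liver. The liver was homogenized in ice-cold 0.05 M phosphate (pH 7.8) with 0.1 mM EDTA and spun at 10,000g. The supernatant was precipitated with 60% ammonium sulfate, dialyzed against phosphate pH 6.8, and protein measured by Lowry. Enzyme was preincubated with compound in DMSO in phosphate pH 7.4 at room temperature for 15 min. Uric acid was read at 295 nm; inhibition was relative to DMSO-only control, and IC50 came from linear regression.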

For data set [3], the target named is T1, Xanthine dehydrogenase/oxidase. Nature of the data set: Competitive inhibition of Wistar albino rat xanthine oxidase isolated from liver using xanthine as substrate by Lineweaver-Burk plot analysis. Put shortly: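 Inhibition type was assessed with the rat liver XO preparation by varying xanthine substrate across 1–5 and analysing by Lineweaver–Burk plot.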

T1 sequence (P22985 whole entry, the tested form may be a part): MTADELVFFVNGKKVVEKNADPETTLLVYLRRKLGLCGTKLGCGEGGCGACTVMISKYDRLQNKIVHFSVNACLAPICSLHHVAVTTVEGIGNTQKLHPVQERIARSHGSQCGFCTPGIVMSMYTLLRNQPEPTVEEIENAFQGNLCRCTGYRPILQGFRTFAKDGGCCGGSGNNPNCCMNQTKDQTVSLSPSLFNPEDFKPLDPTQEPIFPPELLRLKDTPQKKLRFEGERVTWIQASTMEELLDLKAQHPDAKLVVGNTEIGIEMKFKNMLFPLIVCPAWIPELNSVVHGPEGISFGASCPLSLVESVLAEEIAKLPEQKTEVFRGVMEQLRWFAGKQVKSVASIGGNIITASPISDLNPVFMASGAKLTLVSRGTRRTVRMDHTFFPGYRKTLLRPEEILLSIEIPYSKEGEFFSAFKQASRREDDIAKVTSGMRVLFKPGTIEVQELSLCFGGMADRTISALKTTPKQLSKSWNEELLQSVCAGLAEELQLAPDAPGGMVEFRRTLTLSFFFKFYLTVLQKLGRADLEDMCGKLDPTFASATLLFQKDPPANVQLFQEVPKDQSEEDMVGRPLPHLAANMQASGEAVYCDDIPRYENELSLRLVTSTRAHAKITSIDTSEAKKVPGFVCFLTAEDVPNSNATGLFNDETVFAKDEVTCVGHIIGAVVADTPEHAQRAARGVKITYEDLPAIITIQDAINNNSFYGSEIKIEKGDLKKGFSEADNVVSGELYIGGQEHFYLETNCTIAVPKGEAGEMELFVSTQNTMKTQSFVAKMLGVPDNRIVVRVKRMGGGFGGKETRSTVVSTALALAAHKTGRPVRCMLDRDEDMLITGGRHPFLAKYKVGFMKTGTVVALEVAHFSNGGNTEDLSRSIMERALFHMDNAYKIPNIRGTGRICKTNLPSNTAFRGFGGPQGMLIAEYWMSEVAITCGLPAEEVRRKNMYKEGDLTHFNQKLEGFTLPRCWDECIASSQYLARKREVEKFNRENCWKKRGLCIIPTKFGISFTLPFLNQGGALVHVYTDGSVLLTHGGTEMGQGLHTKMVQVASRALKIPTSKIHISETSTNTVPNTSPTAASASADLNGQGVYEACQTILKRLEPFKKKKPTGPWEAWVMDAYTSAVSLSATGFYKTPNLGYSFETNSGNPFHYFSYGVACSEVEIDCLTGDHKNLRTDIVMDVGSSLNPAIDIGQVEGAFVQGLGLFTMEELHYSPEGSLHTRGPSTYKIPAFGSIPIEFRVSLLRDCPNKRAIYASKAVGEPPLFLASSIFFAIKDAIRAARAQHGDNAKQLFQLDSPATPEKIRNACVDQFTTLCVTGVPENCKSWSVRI

As to `CCCCc1nc(Cl)c(C2CC(c3cc(Cl)sc3Cl)=NN2c2nc(-c3ccc(Cl)cc3)cs2)[nH]1` (configuration not stated), the half-maximal inhibitory concentration (IC50) was 31.5 µM in data set [1] and 26 µM in data set [2].
For `CCCCc1nc(Cl)c(C2CC(c3cc(Cl)sc3SCc3ccccc3)=NN2c2nc(-c3ccc(Cl)cc3)cs2)[nH]1` (configuration not stated), the results for the IC50 in data set [1] and in data set [2] were 21.8 µM and 20 µM, respectively.
As to `CCCCc1nc(Cl)c(C2CC(c3cc(Cl)sc3S(N)(=O)=O)=NN2c2nc(-c3ccc(Cl)cc3)cs2)[nH]1` (configuration not stated), the IC50 is 29.3 µM in data set [1] and 23.9 µM in data set [2].
In the case of `Clc1ccc(-c2csc(N3N=C(c4cc(Cl)sc4Cl)CC3c3ccc(Cl)cc3)n2)cc1` (configuration not stated), the IC50 in data set [1] was 44.8 µM; in data set [2], 36 µM.
For `Clc1ccc(-c2csc(N3N=C(c4cc(Cl)sc4SCc4ccccc4)CC3c3ccc(Cl)cc3)n2)cc1` (configuration not stated), in that order: 41.5 µM and 32 µM.
Turning to `NS(=O)(=O)c1sc(Cl)cc1C1=NN(c2nc(-c3ccc(Cl)cc3)cs2)C(c2ccc(Cl)cc2)C1` (configuration not stated), the values for the half-inhibitory concentration (IC50) in data set [1] and in data set [2] were 43 µM and 34.2 µM, respectively.
For `Fc1ccc(C2CC(c3cc(Cl)sc3Cl)=NN2c2nc(-c3ccc(Cl)cc3)cs2)cc1` (configuration not stated), in that order: greater than 50 µM and greater than 50 µM.
As to `Fc1ccc(C2CC(c3cc(Cl)sc3SCc3ccccc3)=NN2c2nc(-c3ccc(Cl)cc3)cs2)cc1` (configuration not stated), the IC50 in data set [1] and in data set [2] was greater than 50 µM each time.
As for `NS(=O)(=O)c1sc(Cl)cc1C1=NN(c2nc(-c3ccc(Cl)cc3)cs2)C(c2ccc(F)cc2)C1` (configuration not stated), the half-maximal inhibitory concentration (IC50) in data set [1] and in data set [2] was greater than 50 µM each time.
In the case of `CN(C)c1ccc(C2CC(c3cc(Cl)sc3Cl)=NN2c2nc(-c3ccc(Cl)cc3)cs2)cc1` (configuration not stated), the concentration for half-maximal inhibition (IC50) worked out at 21.1 µM in data set [1] and 9.4 µM in data set [2].
As to `CN(C)c1ccc(C2CC(c3cc(Cl)sc3SCc3ccccc3)=NN2c2nc(-c3ccc(Cl)cc3)cs2)cc1` (configuration not stated), the values for the IC50 in data set [1] and in data set [2] were 15.6 µM and 6.2 µM, respectively. Besides, the “inhibition (INH)” value in data set [3] is reported as “Active”.
With `CN(C)c1ccc(C2CC(c3cc(Cl)sc3S(N)(=O)=O)=NN2c2nc(-c3ccc(Cl)cc3)cs2)cc1` (configuration not stated), the IC50 in data set [1] turned out to be 19.3 µM; in data set [2], 8.3 µM.
`Oc1ncnc2[nH]ncc12` [ALLOPURINOL] showed a half-maximal inhibitory concentration (IC50) in data set [2] of 6 µM.
Consider `O=C1O[C@H]([C@@H](O)CO)C(O)=C1O` [ASCORBIC ACID], for which the half-inhibitory concentration (IC50) in data set [1] was determined as 11.5 µM.
